Source: ChEMBL document CHEMBL3596119, “Synthesis and biological characterization of a promising F-18 PET tracer for vesicular acetylcholine transporter” (Bioorg Med Chem, 2015)

Assays:
Lung = assay: Biodistribution in Sprague-Dawley rat lung at 2.2 MBq/120 uL, iv after 5 mins by gamma counting; format: ADME, organism-based; conditions: in vivo
Outline: (§1)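 Adult male SD rats, isoflurane (2-3%)/oxygen anesthesia, tail-vein injection of ~2.2 MBq/120 μL tracer in 10% ethanol in saline; euthanized under anesthesia at the stated time (n = 4 per time point). Brain dissected into regions, remainder kept for total brain; organs, blood, bone collected and weighed, gamma-counted against a standard dilution of injectate; %ID/g calculated.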

Bone = assay: Biodistribution in Sprague-Dawley rat bone at 2.2 MBq/120 uL, iv after 120 mins by gamma counting; format: ADME, organism-based, Bone element; conditions: in vivo, 2 h; outline: as §1
Muscle tissue = assay: Biodistribution in Sprague-Dawley rat muscle at 2.2 MBq/120 uL, iv after 60 mins by gamma counting; format: ADME, organism-based; conditions: in vivo, 1 h; outline: as §1
Blood [1] = assay: Biodistribution in Sprague-Dawley rat blood at 2.2 MBq/120 uL, iv after 30 mins by gamma counting; format: ADME, organism-based; conditions: in vivo, 0.5 h; outline: as §1
Striatum [2] = assay: Ex-vivo drug uptake in Sprague-Dawley rat striatum at 63 MBq, iv after 60 mins by autoradiography; format: ADME, organism-based; conditions: 1 h
Outline: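 One adult male SD rat received ~63.0 MBq by tail vein under anesthesia and was killed at 60 min. The brain was snap-frozen and cut into 100 μm horizontal sections. Sections were exposed to film for 12 h at -80 °C. Striatum-to-cerebellum ratio was quantified over 30 slices.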

Heart = assay: Biodistribution in Sprague-Dawley rat heart at 2.2 MBq/120 uL, iv after 5 mins by gamma counting; format: ADME, organism-based; conditions: in vivo; outline: as §1
Rattus norvegicus [3] = assay: Biodistribution in Sprague-Dawley rat total brain at 2.2 MBq/120 uL, iv after 5 mins by gamma counting; format: ADME, organism-based; conditions: in vivo
Outline: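 Injected by tail vein in 10% ethanol in saline into adult male SD rats under 2-3% isoflurane/oxygen anesthesia. Rats were killed under anesthesia, n = 4 per time point. Total brain and other tissues were weighed and gamma-counted against a standard dilution of the injectate. Values are %ID/g.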

Liver = assay: Biodistribution in Sprague-Dawley rat liver at 2.2 MBq/120 uL, iv after 30 mins by gamma counting; format: ADME, organism-based; conditions: in vivo, 0.5 h; outline: as §1
Striatum [4] = assay: Biodistribution in Sprague-Dawley rat striatum at 2.2 MBq/120 uL, iv after 60 mins by gamma counting; format: ADME, organism-based; conditions: in vivo, 1 h; outline: as §1
Rattus norvegicus [5] = assay: Biodistribution in Sprague-Dawley rat total brain at 2.2 MBq/120 uL, iv after 120 mins by gamma counting; format: ADME, organism-based; conditions: in vivo, 2 h; outline: as §1
Rattus norvegicus [6] = assay: Biodistribution in Sprague-Dawley rat fat at 2.2 MBq/120 uL, iv after 120 mins by gamma counting; format: ADME, organism-based, Adipose tissue; conditions: in vivo, 2 h; outline: as §1
Blood [7] = assay: Biodistribution in Sprague-Dawley rat blood at 2.2 MBq/120 uL, iv after 60 mins by gamma counting; format: ADME, organism-based; conditions: in vivo, 1 h; outline: as §1
[8] = Drug uptake in cynomolgus monkey striatum at 296 to 410 MBq administered via venous catheter after 120 mins by microPET imaging in presence of 0.25 mg/kg (-)-vesamicol; format: ADME, organism-based, Macaca fascicularis; conditions: in vivo, 2 h
Outline: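 Blocking scan: (-)-vesamicol 0.25 mg/kg was given through the venous catheter 5 min before the tracer (296–410 MBq). The monkey was under isoflurane anesthesia. A 2 h dynamic microPET scan followed, and striatal and cerebellar time-activity curves were generated.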

Cortex = assay: Biodistribution in Sprague-Dawley rat cortex at 2.2 MBq/120 uL, iv after 5 mins by gamma counting; format: ADME, organism-based; conditions: in vivo; outline: as §1
Plasma = assay: Retention time in monkey plasma assessed as radioactivity at 15 to 106 MBq after 5 to 60 mins by HPLC analysis; format: ADME, cell-free, Macaca mulatta; conditions: rhesus monkey
Rattus norvegicus [9] = assay: Biodistribution in Sprague-Dawley rat fat at 2.2 MBq/120 uL, iv after 30 mins by gamma counting; format: ADME, organism-based, Adipose tissue; conditions: in vivo, 0.5 h; outline: as §1
Pancreas = assay: Biodistribution in Sprague-Dawley rat pancreas at 2.2 MBq/120 uL, iv after 120 mins by gamma counting; format: ADME, organism-based; conditions: in vivo, 2 h; outline: as §1

What does the source list for O=C(c1ccc(F)cc1)C1CCN(C2Cc3c(cccc3OCC[18F])CC2O)CC1 (single isomer, unassigned; (-))?
Drug uptake (Lung): 2.255 % ID/g; Drug uptake (Bone): 0.537 % ID/g; Drug uptake (Muscle tissue): 0.253 % ID/g; Drug uptake (Blood [1]): 0.27 % ID/g; Drug uptake (Striatum [2]): Active; Drug uptake (Heart): 0.706 % ID/g; Drug uptake (Rattus norvegicus [3]): 0.684 % ID/g; Drug uptake (Liver): 0.523 % ID/g; Drug uptake (Striatum [4]): 0.819 % ID/g; Drug uptake (Rattus norvegicus [5]): 0.409 % ID/g; Drug uptake (Rattus norvegicus [6]): 0.56 % ID/g; Drug uptake (Blood [7]): 0.338 % ID/g; Drug uptake [8]: Not Active; Drug uptake (Cortex): 0.777 % ID/g; Retention_time (Plasma): 9 min; Drug uptake (Rattus norvegicus [9]): 0.324 % ID/g; Drug uptake (Pancreas): 0.819 % ID/g
